According to ChEMBL document CHEMBL2384929, “Synthesis and biological evaluation of fluoro analogues of antimitotic phenstatin” (Bioorg Med Chem, 2013):

Key:
[1] = organism: Ovis aries; assay: Inhibition of sheep brain tubulin assembly at 100 uM by DAPI staining-based fluorescence assay
Summary of the method: (§1)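 Tubulin from sheep brain, purified by two assembly–disassembly cycles, at about 2–3 mg/mL in 0.1 M MES, 0.5 mM MgCl2, 1 mM EGTA, 1 mM GTP, pH 6.6. Assembly followed by DAPI fluorescence at 37 °C. Single-point inhibition tested at 100 µM. IC50 is the concentration halving the assembly rate relative to no compound, mean of two experiments, with reference inhibitors run the same day.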

[2] = test system: OVCAR-3; assay: Cytotoxicity against human OVCAR3 cells assessed as growth inhibition after 48 hrs by SRB assay; assay type: functional; conditions: OVCAR-3, 48 h
Summary of the method: (§2)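 Run in the NCI 60 human tumour cell line panel. Cells exposed for 48 h, growth read by sulforhodamine B. Compounds were first screened at a single 10 µM dose, and those meeting preset threshold inhibition criteria went on to the 5-dose screen. GI50 is the molar concentration giving 50% growth inhibition.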

[3] = test system: DU-145; assay: Cytotoxicity against human DU145 cells assessed as growth inhibition after 48 hrs by SRB assay; assay type: functional; conditions: DU-145, 48 h; summary of the method: as §2
[4] = Inhibition of sheep brain tubulin assembly by DAPI staining-based fluorescence assay; parameters: species or system Ovis aries; summary of the method: as §1
[5] = test system: NCI-H460; assay: Cytotoxicity against human NCI-H460 cells assessed as growth inhibition after 48 hrs by SRB assay; assay type: functional; conditions: NCI-H460, 48 h; summary of the method: as §2
[6] = test system: NCI-H522; assay: Cytotoxicity against human NCI-H522 cells assessed as growth inhibition after 48 hrs by SRB assay; assay type: functional; conditions: NCI-H522, 48 h; summary of the method: as §2
[7] = test system: PC-3; assay: Cytotoxicity against human PC3 cells assessed as growth inhibition after 48 hrs by SRB assay; assay type: functional; conditions: PC-3, 48 h; summary of the method: as §2
[8] = test system: BT-549; assay: Cytotoxicity against human BT549 cells assessed as growth inhibition after 48 hrs by SRB assay; assay type: functional; conditions: BT-549, 48 h; summary of the method: as §2
[9] = test system: SK-OV-3; assay: Cytotoxicity against human SKOV3 cells assessed as growth inhibition after 48 hrs by SRB assay; assay type: functional; conditions: SK-OV-3, 48 h; summary of the method: as §2
[10] = test system: Hs-578T; assay: Cytotoxicity against human Hs578T cells assessed as growth inhibition after 48 hrs by SRB assay; assay type: functional; summary of the method: as §2
[11] = test system: RXF 393; assay: Cytotoxicity against human RXF393 cells assessed as growth inhibition after 48 hrs by SRB assay; assay type: functional; conditions: RXF 393, 48 h; summary of the method: as §2
[12] = test system: SNB-75; assay: Cytotoxicity against human SNB75 cells assessed as growth inhibition after 48 hrs by SRB assay; assay type: functional; conditions: SNB-75, 48 h; summary of the method: as §2
[13] = test system: SR; assay: Cytotoxicity against human SR cells assessed as growth inhibition after 48 hrs by SRB assay; assay type: functional; summary of the method: as §2
[14] = test system: HCT-15; assay: Cytotoxicity against human HCT15 cells assessed as growth inhibition after 48 hrs by SRB assay; assay type: functional; conditions: HCT-15, 48 h; summary of the method: as §2
[15] = test system: MDA-MB-231; assay: Cytotoxicity against human MDA-MB-231 cells assessed as growth inhibition after 48 hrs by SRB assay; assay type: functional; conditions: MDA-MB-231, 48 h; summary of the method: as §2
[16] = test system: MDA-MB-435; assay: Cytotoxicity against human MDA-MB-435 cells assessed as growth inhibition after 48 hrs by SRB assay; assay type: functional; conditions: MDA-MB-435, 48 h; summary of the method: as §2
[17] = test system: SF-539; assay: Cytotoxicity against human SF539 cells assessed as growth inhibition after 48 hrs by SRB assay; assay type: functional; conditions: SF-539, 48 h; summary of the method: as §2
[18] = test system: CCRF-CEM; assay: Cytotoxicity against human CCRF-CEM cells assessed as growth inhibition after 48 hrs by SRB assay; assay type: functional; summary of the method: as §2
[19] = test system: K562; assay: Cytotoxicity against human K562 cells assessed as growth inhibition after 48 hrs by SRB assay; assay type: functional; conditions: K562, 48 h; summary of the method: as §2
[20] = test system: SN12C; assay: Cytotoxicity against human SN12C cells assessed as growth inhibition after 48 hrs by SRB assay; assay type: functional; summary of the method: as §2
[21] = test system: Malme-3M; assay: Cytotoxicity against human MALME-3M cells assessed as growth inhibition after 48 hrs by SRB assay; assay type: functional; summary of the method: as §2
[22] = test system: NCI-H23; assay: Cytotoxicity against human NCI-H23 cells assessed as growth inhibition after 48 hrs by SRB assay; assay type: functional; conditions: NCI-H23, 48 h; summary of the method: as §2
[23] = test system: ACHN; assay: Cytotoxicity against human ACHN cells assessed as growth inhibition after 48 hrs by SRB assay; assay type: functional; summary of the method: as §2
[24] = test system: SF-268; assay: Cytotoxicity against human SF268 cells assessed as growth inhibition after 48 hrs by SRB assay; assay type: functional; conditions: SF-268, 48 h; summary of the method: as §2
[25] = test system: SNB-19; assay: Cytotoxicity against human SNB19 cells assessed as growth inhibition after 48 hrs by SRB assay; assay type: functional; conditions: SNB-19, 48 h; summary of the method: as §2
[26] = test system: NCI/ADR-RES; assay: Cytotoxicity against human NCI/ADR-RES cells assessed as growth inhibition after 48 hrs by SRB assay; assay type: functional; summary of the method: as §2
[27] = test system: M14; assay: Cytotoxicity against human M14 cells assessed as growth inhibition after 48 hrs by SRB assay; assay type: functional; conditions: M14, 48 h; summary of the method: as §2
[28] = test system: KM12; assay: Cytotoxicity against human KM12 cells assessed as growth inhibition after 48 hrs by SRB assay; assay type: functional; conditions: KM12, 48 h; summary of the method: as §2
[29] = test system: HL-60(TB); assay: Cytotoxicity against human HL-60(TB) cells assessed as growth inhibition after 48 hrs by SRB assay; assay type: functional; conditions: HL-60, 48 h
Summary of the method: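 NCI 60-human-cancer-cell-line screen; only compounds meeting predetermined threshold inhibition criteria in the single-dose test went on to the 5-dose screen. Cells exposed for 48 h and growth read by sulforhodamine B assay. GI50 is the molar concentration giving 50% growth inhibition of tumour cells.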

[30] = test system: SW-620; assay: Cytotoxicity against human SW620 cells assessed as growth inhibition after 48 hrs by SRB assay; assay type: functional; conditions: SW-620, 48 h; summary of the method: as §2

SMILES	inhibition [1]	GI50 [2]	GI50 [3]	IC50 [4]	GI50 [5]	GI50 [6]	GI50 [7]	GI50 [8]	GI50 [9]	GI50 [10]	GI50 [11]	GI50 [12]	GI50 [13]	GI50 [14]	GI50 [15]	GI50 [16]	GI50 [17]	GI50 [18]	GI50 [19]	GI50 [20]	further results
COc1ccc(C(=O)c2ccc(OC)c(NC(C)=O)c2OC)cc1F	3%	–	–	–	–	–	–	–	–	–	–	–	–	–	–	–	–	–	–	–	–
COc1ccc(C(=O)c2cc(OC)c(OC)c(OC)c2)cc1O [PHENSTATIN]	99%	0.002 µM	0.034 µM	3.43 µM	0.006 µM	–	–	–	–	–	–	–	–	–	–	–	–	–	–	–	–
COc1ccc(C(=O)c2cc(F)c(F)c(OC)c2F)cc1OC(=O)CCl	46%	–	–	–	–	–	–	–	–	–	–	–	–	–	–	–	–	–	–	–	–
C=C(c1ccc(OC)c(O)c1)c1cc(F)c(F)c(OC)c1F	77%	0.217 µM	0.139 µM	42.2 µM	0.343 µM	0.025 µM	0.14 µM	0.061 µM	0.094 µM	0.052 µM	0.176 µM	0.055 µM	0.015 µM	0.045 µM	0.094 µM	0.019 µM	0.031 µM	0.037 µM	0.037 µM	0.209 µM	GI50 [21]: 0.044 µM; GI50 [22]: 0.385 µM; GI50 [23]: 0.067 µM; GI50 [24]: 0.075 µM; GI50 [25]: 0.067 µM; GI50 [26]: 0.038 µM; GI50 [27]: 0.038 µM; GI50 [28]: 0.047 µM; GI50 [29]: 0.023 µM; GI50 [30]: 0.045 µM
COc1cc(C(=O)c2cc(OC)c(OC)c(OC)c2)c(OC)cc1F	77%	0.045 µM	0.257 µM	24 µM	0.115 µM	0.102 µM	0.207 µM	0.365 µM	0.213 µM	0.194 µM	0.144 µM	0.109 µM	0.043 µM	0.055 µM	0.388 µM	0.025 µM	0.164 µM	0.192 µM	0.046 µM	0.602 µM	GI50 [21]: 0.433 µM; GI50 [22]: 0.421 µM; GI50 [23]: 0.693 µM; GI50 [24]: 0.748 µM; GI50 [25]: 0.419 µM; GI50 [26]: 0.068 µM; GI50 [27]: 0.072 µM; GI50 [28]: 0.05 µM; GI50 [29]: 0.203 µM; GI50 [30]: 0.063 µM
COc1cc([C@@H]2c3cc4c(cc3C[C@H]3COC(=O)[C@@H]32)OCO4)cc(OC)c1OC [DESOXYPODOPHYLLOTOXIN]	100%	–	–	1.76 µM	–	–	–	–	–	–	–	–	–	–	–	–	–	–	–	–	–
C=C(c1cc(OC)c(OC)c(OC)c1)c1cc(OC)c(F)cc1OC	44%	0.521 µM	2.44 µM	–	1.22 µM	0.601 µM	2.24 µM	4.12 µM	1.05 µM	2.19 µM	2.16 µM	0.92 µM	0.455 µM	0.666 µM	0.945 µM	0.26 µM	2.16 µM	1.1 µM	0.34 µM	0.498 µM	GI50 [21]: > 10 µM; GI50 [22]: 2.2 µM; GI50 [23]: 6.54 µM; GI50 [24]: 2.67 µM; GI50 [25]: 3.3 µM; GI50 [26]: 0.375 µM; GI50 [27]: 0.547 µM; GI50 [28]: 0.568 µM; GI50 [29]: 0.273 µM; GI50 [30]: 0.587 µM
COc1ccc(C(=O)c2cc(OC)c(OC)c(OC)c2N)cc1F	–	–	–	2 µM	–	–	–	–	–	–	–	–	–	–	–	–	–	–	–	–	–
COc1ccc(C(=O)c2cc(F)c(F)c(OC)c2F)c(OC)c1N	89%	2.09 µM	3.91 µM	29.2 µM	3 µM	0.752 µM	10.2 µM	34.1 µM	8.37 µM	3.78 µM	4.51 µM	1.7 µM	0.961 µM	2.98 µM	8.55 µM	0.407 µM	3.59 µM	3.35 µM	1.83 µM	5.81 µM	GI50 [21]: 11.5 µM; GI50 [22]: 30.7 µM; GI50 [23]: 7.9 µM; GI50 [24]: 6.54 µM; GI50 [25]: 5.47 µM; GI50 [26]: 1.67 µM; GI50 [28]: 0.89 µM; GI50 [29]: 3.69 µM; GI50 [30]: 2.84 µM
COc1ccc(C(=O)c2cc(F)c(F)c(OC)c2F)c(O)c1O	93%	–	–	29.2 µM	–	–	–	–	–	–	–	–	–	–	–	–	–	–	–	–	–
COc1ccc(C(=O)c2cc(F)c(F)c(OC)c2F)cc1O	88%	1.5 µM	2.08 µM	28.2 µM	2.23 µM	1.34 µM	3.72 µM	3.13 µM	2.44 µM	1.6 µM	2.47 µM	1.74 µM	0.969 µM	1.76 µM	2.09 µM	0.285 µM	2.47 µM	3.31 µM	0.186 µM	5.16 µM	GI50 [21]: 9.53 µM; GI50 [22]: 3.75 µM; GI50 [23]: 6.84 µM; GI50 [24]: 3.85 µM; GI50 [25]: 4.39 µM; GI50 [26]: 0.789 µM; GI50 [27]: 0.804 µM; GI50 [28]: 1.03 µM; GI50 [29]: 2.02 µM; GI50 [30]: 0.703 µM
